The source made the active and inactive calls. The calls are words filed in the database; no cut-off is given here.

The results in this text go back to ChEMBL document CHEMBL1154208, “Antispasmodic effects and structure-activity relationships of labdane diterpenoids from Marrubium globosum ssp. libanoticum” (2009).

The first assay has as its system Ileum. Nature of the assay: Antispasmodic activity in mouse distal ileum assessed as inhibition of acetylcholine-induced contractions at 100 ug/ml after 20 mins. Type of assay: functional.
Conditions: not given
Summed up:
(§1)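 Isolated mouse ileum segments. Contractions evoked by acetylcholine (10^-6 M) at 20 min intervals; after at least three stable control contractions, responses repeated with noncumulative increasing compound concentrations added 20 min before the stimulus, after tissue washing. Mean ± SEM of 6-8 experiments; concentration-response curves fitted by nonlinear regression.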
Take `C[C@@H]1C[C@H]2OC(=O)[C@@]3(C)CCC[C@@](C)([C@@H]23)[C@@]12CC[C@@]1(CO[C@H](O)C1)O2`: the inhibition entry was “inactive”. On the same count and under the same terms, the same measure for `C[C@@H]1C[C@H]2OC(=O)[C@@]3(C)CCC[C@@](C)([C@@H]23)[C@@]12CC[C@@]1(COC(=O)C1)O2`: “Active”; for `C[C@@H]1C[C@@H](O)[C@H]2C(C)(C)CCC[C@]2(C)[C@@]1(O)CCC1=CC(=O)OC1`: “inactive”. As for `C[C@@H]1C[C@H]2OC(=O)[C@@]3(C)CCC[C@@](C)([C@@H]23)[C@@]12CC[C@]1(CO[C@H](O)C1)O2`, the inhibition result was “Active”.

With `C[C@@H]1C[C@H]2OC(=O)[C@@]3(C)CCC[C@@](C)([C@@H]23)[C@@]12CC[C@]1(COC(=O)C1)O2`, the inhibition entry is “Active”. On the same count and under the same terms, the same measure for `C[C@@H]1C[C@H]2OC(=O)[C@@]3(C)CCC[C@@](C)([C@@H]23)[C@@]1(O)CCC1=CC(=O)OC1`: “inactive”; for `C[C@@H]1C[C@H]2OC(=O)[C@@]3(C)CCC[C@@](C)([C@@H]23)[C@@]1(O)CCCC(=O)O`: “Active”; for `C[C@@H]1C[C@H]2OC(=O)[C@@]3(C)CCC[C@@](C)([C@@H]23)[C@@]12CC[C@]1(CO[C@@H](O)C1)O2`: “Active”.

Regarding `C[C@@H]1C[C@H]2OC(=O)[C@@]3(C)CCC[C@@](C)([C@@H]23)[C@@]12CC[C@@]1(CO[C@@H](O)C1)O2`, the inhibition entry was “inactive”.

The assay is the same for the next values; noted with them: read-out: INH.
`C[C@@H]1C[C@H]2OC(=O)[C@@]3(C)CCC[C@@](C)([C@@H]23)[C@@]12CCCC(=O)O2` [MARRULACTONE]: the inhibition at 100 µg/mL is < 50%.

On to `C[C@@H]1C[C@H]2OC(=O)[C@@]3(C)CCC[C@@](C)([C@@H]23)[C@@]12CCC(=O)O2`, for which the inhibition at 100 µg/mL is < 50%.

For a further assay, the system named is Ileum. Nature of the assay: Antispasmodic activity in mouse distal ileum assessed as inhibition of acetylcholine-induced contractions after 20 mins. Type of assay: functional, tissue-based.
Conditions: not given
Summed up:
as §1
Consider `CCO[C@@H]1O[C@@H]2O[C@]3(CC[C@]2(O)[C@H]1O)[C@H](C)C[C@H]1OC(=O)[C@@]2(C)CCC[C@@]3(C)[C@@H]12` (relative stereo), for which the inhibition result is “Dose-dependent effect”.
